Three molecules from ChEMBL document CHEMBL5325390, “1,2,4-Triazole-3-thione analogues with an arylakyl group at position 4 as metallo-β-lactamase inhibitors” (Bioorg Med Chem, 2022) can be followed below.

SMILES strings stand for the structures. Bounds are passed on as bounds.

Data set [1] deals with Beta-lactamase VIM-1 (Bacteria, UniProt Q8GDC1). The data set can be described thus: Binding affinity to VIM-1 (unknown origin) expressed in Escherichia coli BL21(DE3) assessed as inhibition constant by measuring rate of substrate hydrolysis by UV-Vis spectrophotometric analysis. The essentials: (§1)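 Purified MBL (1–70 nM) with 150 µM imipenem or meropenem as reporter substrate, 50 mM HEPES pH 7.5, 30 °C. Hydrolysis followed by absorbance at 300 nm without and with inhibitor (0.5 µM–1 mM). Ki from the slope of v0/vi vs [I] under a competitive model, or from Dixon plots varying inhibitor and substrate. […] Triplicate, mean ± SD.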

Data set [2] is described as follows: Binding affinity to VIM-2 (unknown origin) expressed in Escherichia coli BL21(DE3) assessed as inhibition constant by measuring rate of substrate hydrolysis by UV-Vis spectrophotometric analysis. The method in brief: as §1
Data set [3] is described as follows: Binding affinity to VIM-4 (unknown origin) expressed in Escherichia coli BL21(DE3) assessed as inhibition constant by measuring rate of substrate hydrolysis by UV-Vis spectrophotometric analysis. The method in brief:
as §1

Data set [4] concerns the target Metallo-beta-lactamase type 2 (Bacteria, UniProt C7C422). Kind of data set: Binding affinity to NDM1 (unknown origin) expressed in Escherichia coli BL21(DE3) assessed as inhibition constant by measuring rate of substrate hydrolysis by UV-Vis spectrophotometric analysis. As to conditions: read-out: Ki. The essentials: as §1
The test system of data set [5] is Klebsiella pneumoniae. The data set can be described thus: Antimicrobial synergistic activity against blaVIM-1-producing multidrug-resistant Klebsiella pneumoniae 7023 clinical isolate assessed as meropenem MIC at 32 ug/ml by CLSI based broth microdilution method (reference value: 16 ug/ml). It counts as functional. The conditions noted are these: dose 32 µg/ml.

Data set [6] concerns Klebsiella pneumoniae. Kind of data set: Antimicrobial synergistic activity against blaVIM-4-producing multidrug-resistant Klebsiella pneumoniae VA416/02 clinical isolate assessed as meropenem MIC at 32 ug/ml by CLSI based broth microdilution method (reference value: 16 ug/ml). It counts as functional. As to conditions: dose 32 µg/ml.
For data set [7], the system named is Escherichia coli. Kind of data set: Synergistic antimicrobial activity against blaNDM-1-producing multidrug-resistant Escherichia coli SI-004M clinical isolate assessed as meropenem MIC at 32 ug/ml by CLSI based microdilution method (reference value: 64 ug/ml). Type of data set: functional. As to conditions: dose 32 µg/ml.
For data set [8], the target named is T1, Angiotensin-converting enzyme (Oryctolagus cuniculus) (UniProt P12822).
T1 sequence (whole entry): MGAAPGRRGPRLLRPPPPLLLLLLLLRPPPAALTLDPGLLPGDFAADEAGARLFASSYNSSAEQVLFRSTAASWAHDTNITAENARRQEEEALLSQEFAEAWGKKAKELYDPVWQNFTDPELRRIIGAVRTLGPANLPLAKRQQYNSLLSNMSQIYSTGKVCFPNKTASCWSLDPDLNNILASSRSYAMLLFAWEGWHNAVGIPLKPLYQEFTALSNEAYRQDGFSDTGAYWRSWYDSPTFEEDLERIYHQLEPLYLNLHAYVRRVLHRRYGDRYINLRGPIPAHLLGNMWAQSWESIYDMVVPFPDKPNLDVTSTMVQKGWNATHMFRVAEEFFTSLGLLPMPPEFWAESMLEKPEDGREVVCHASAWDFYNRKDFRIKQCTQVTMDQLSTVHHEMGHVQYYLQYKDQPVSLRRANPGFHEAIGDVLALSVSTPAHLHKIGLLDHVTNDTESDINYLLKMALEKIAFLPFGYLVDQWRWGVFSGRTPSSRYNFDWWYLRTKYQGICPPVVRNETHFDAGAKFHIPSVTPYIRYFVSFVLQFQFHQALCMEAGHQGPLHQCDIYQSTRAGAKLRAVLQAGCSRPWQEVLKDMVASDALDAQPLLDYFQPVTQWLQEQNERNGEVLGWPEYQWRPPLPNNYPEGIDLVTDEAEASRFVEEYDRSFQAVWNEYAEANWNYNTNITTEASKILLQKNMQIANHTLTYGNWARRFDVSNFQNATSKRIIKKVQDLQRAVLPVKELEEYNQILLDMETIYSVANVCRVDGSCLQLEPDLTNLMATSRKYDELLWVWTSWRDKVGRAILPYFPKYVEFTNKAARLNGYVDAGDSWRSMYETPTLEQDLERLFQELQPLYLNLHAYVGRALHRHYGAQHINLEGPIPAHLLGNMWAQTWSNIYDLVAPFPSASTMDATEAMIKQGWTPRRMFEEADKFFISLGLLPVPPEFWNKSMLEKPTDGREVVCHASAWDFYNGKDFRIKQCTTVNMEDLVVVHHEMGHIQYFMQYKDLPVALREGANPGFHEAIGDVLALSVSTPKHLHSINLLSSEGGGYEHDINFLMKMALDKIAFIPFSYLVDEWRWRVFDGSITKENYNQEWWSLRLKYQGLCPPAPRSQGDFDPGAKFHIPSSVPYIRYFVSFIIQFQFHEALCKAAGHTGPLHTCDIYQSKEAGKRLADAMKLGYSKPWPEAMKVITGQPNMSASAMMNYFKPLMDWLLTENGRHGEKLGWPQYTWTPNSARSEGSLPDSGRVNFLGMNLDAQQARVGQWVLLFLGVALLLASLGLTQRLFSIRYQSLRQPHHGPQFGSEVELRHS
The data set can be described thus: Inhibition of rabbit lung angiotensin-converting enzyme at 100 uM using Abz-Gly-Phe-(NO2)-Pro as substrate by fluorescence based microplate reader analysis relative to control. It counts as tissue-based. The method in brief:
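Rabbit lung ACE, 1.5 mU per well, in 150 mM Tris, 750 mM NaCl, pH 8.3, with Abz-Gly-Phe(NO2)-Pro substrate. Blank-corrected fluorescence of released Abz-Gly-OH (ex 316, em 413 nm) followed up to 90 min. Test compounds at 100 µM; captopril control at 100 nM. Inhibition % = 100 − (vi/v0 × 100).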

The target in data set [9] is T2, Angiotensin-converting enzyme (Oryctolagus cuniculus, UniProt P12822).
T2 sequence (P12822 whole entry): T1 sequence (whole entry)
Kind of data set: Binding affinity to rabbit lung angiotensin-converting enzyme assessed as inhibition constant.

The subject of data set [10] is HeLa. Kind of data set: Cytotoxicity against human HeLa cells assessed as induction of cell lysis upto 250 uM measured for 72 hrs by realtime-glo MT assay. Type of data set: toxicity, cell-based. The method in brief:
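HeLa cells at 1,500 cells/well exposed to compound up to 250 µM for up to 72 h. Viability read by RealTime-Glo MT luminescent assay. Triplicate.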

The subject of data set [11] is metallo-β-lactamase IMP-1 (Pseudomonas aeruginosa). Kind of data set: Inhibition of IMP1 (unknown origin) expressed in Escherichia coli BL21(DE3) assessed as substrate hydrolysis at 100 uM by UV-Vis spectrophotometric analysis relative to control.
Data set [12] shares this test system. The data set can be described thus: Inhibition of IMP1 (unknown origin) expressed in Escherichia coli BL21(DE3) assessed as substrate hydrolysis at 200 uM by UV-Vis spectrophotometric analysis relative to control.
A short description of data set [13]: Binding affinity to IMP1 (unknown origin) expressed in Escherichia coli BL21(DE3) assessed as inhibition constant by measuring rate of substrate hydrolysis by UV-Vis spectrophotometric analysis. The conditions noted are these: read-out: Ki. The essentials: as §1
In data set [14] the target is Metallo-beta-lactamase type 2 (Bacteria) (UniProt C7C422). The data set can be described thus: Inhibition of NDM1 (unknown origin) expressed in Escherichia coli BL21(DE3) assessed as substrate hydrolysis at 100 uM by UV-Vis spectrophotometric analysis relative to control. The essentials: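 Single-point screen at 100 or 200 µM inhibitor against purified MBL (1–70 nM) with 150 µM imipenem or meropenem reporter substrate, 50 mM HEPES pH 7.5, 30 °C. Initial hydrolysis rate read by absorbance at 300 nm and compared with the uninhibited reaction. Triplicate.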
Metallo-beta-lactamase type 2 (Bacteria), sequence (C7C422 whole entry): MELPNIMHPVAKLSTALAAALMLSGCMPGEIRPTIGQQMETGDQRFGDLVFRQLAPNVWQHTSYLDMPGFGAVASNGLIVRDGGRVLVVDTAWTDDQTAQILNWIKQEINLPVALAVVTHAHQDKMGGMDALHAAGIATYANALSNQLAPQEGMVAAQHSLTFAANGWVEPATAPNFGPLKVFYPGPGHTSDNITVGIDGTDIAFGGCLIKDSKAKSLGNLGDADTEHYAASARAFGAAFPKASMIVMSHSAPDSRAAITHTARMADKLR

The test system of data set [15] is Klebsiella pneumoniae. The data set can be described thus: Synergistic antimicrobial activity against blaVIM-4-producing multidrug-resistant Klebsiella pneumoniae VA416/02 clinical isolate assessed as fractional inhibitory concentration index in presence of meropenem by checkerboard assay. It counts as functional.
Data set [16] deals with metallo-β-lactamase L1 (Stenotrophomonas maltophilia). Kind of data set: Inhibition of L1 (unknown origin) expressed in Escherichia coli BL21(DE3) assessed as substrate hydrolysis at 100 uM by UV-Vis spectrophotometric analysis relative to control.
The target in data set [17] is T1, Angiotensin-converting enzyme (Oryctolagus cuniculus). The conditions noted are these: Lung, dose 100.0 nM.

Metallo-beta-lactamase type 2, sequence (C7C422 whole entry): as above

As for `Oc1ccc(CCn2c(-c3cccc(-c4ccccc4)c3)n[nH]c2=S)c(O)c1`, the Ki in data set [1] is 410 nM; in [2], 1300 nM; in [3] it was 820 nM; in data set [4], 14300 nM; in data set [9] it was 55000 nM. Moreover, the minimum inhibitory concentration (MIC) in data set [5] came out at 2 µg/mL; in data set [6], 4 µg/mL; in data set [7], 32 µg/mL. In addition, the inhibition was 35% in data set [8], under 30% in data set [11] and under 50% in [12]. Also, the Activity entry in [10] was “Non-Toxic”.
Consider `S=c1[nH]nc(-c2ccccc2)n1CCCc1ccccc1`, for which the Ki is 560 nM in data set [1]; 740 nM in [2]; 900 nM in [3]; 14000 nM in data set [13]; 30000 nM in data set [9]. The inhibition was under 30% in [14], 50% in data set [8] and under 30% in data set [16]. In addition, the MIC amounted to 2 µg/mL in data set [5], 2 µg/mL in data set [6] and 64 µg/mL in data set [7]. Besides, in data set [15], the FIC was 0.25.
For `C[C@H](CS)C(=O)N1CCC[C@H]1C(=O)O`, the inhibition in [17] was determined as 96%.
